Screens as filed in PubChem BioAssay.
hERG rescue = hERG rescue from dofetilide block, primary screen, cell-based, CHO-hERG, FluxOR thallium flux, dofetilide IC70; hit rate 0.51% among 310,000; dofetilide IC70 present; Voltage-gated inwardly rectifying potassium channel KCNH2 (Homo sapiens), Q12809; activation (rescue from dofetilide block), less the hit threshold, % at 10 µM;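 active means activation above the mean of controls blocked by dofetilide plus 5 SD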;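 further: thallium influx through hERG after potassium depolarization seen as dye fluorescence rise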
Target sequence (Q12809 whole entry, looked up): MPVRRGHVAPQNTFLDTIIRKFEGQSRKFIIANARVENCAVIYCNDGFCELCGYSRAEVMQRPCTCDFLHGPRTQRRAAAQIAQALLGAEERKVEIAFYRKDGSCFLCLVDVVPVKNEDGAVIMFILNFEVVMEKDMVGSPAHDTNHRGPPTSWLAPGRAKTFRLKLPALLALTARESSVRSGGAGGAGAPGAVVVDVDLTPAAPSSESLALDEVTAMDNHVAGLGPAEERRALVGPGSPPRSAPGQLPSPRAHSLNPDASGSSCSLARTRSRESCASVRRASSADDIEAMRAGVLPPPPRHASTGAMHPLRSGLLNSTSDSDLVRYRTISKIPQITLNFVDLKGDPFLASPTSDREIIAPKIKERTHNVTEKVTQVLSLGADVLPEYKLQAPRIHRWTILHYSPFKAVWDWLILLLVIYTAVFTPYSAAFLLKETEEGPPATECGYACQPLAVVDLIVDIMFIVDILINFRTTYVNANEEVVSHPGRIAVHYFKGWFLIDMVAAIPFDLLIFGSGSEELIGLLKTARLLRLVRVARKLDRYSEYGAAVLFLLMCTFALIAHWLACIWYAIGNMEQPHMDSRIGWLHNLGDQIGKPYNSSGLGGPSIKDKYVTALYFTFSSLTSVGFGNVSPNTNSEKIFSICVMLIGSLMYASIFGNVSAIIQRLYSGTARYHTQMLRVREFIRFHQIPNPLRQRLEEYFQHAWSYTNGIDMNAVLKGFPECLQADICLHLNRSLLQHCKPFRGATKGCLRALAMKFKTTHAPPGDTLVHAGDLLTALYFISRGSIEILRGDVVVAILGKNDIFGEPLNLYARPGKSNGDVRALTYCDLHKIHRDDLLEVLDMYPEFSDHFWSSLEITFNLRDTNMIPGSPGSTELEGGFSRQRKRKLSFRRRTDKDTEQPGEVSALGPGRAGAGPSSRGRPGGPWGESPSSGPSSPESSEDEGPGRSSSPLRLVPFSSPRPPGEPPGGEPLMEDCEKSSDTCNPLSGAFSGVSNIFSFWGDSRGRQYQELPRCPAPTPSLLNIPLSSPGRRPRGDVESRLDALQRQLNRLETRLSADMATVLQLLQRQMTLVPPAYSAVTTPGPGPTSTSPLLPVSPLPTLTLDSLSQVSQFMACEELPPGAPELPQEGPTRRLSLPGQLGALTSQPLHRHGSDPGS
KCNQ1 inh = inhibitors of human KCNQ1 channel, primary screen, cell-based, thallium flux, high-throughput. hit rate 1.3% among 310,000. CHO-K1 KCNQ1, FluxOR thallium flux fluorescence; active compounds read high. B-score at 10 µM;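 active means compounds whose thallium flux B-score, printed positive for inhibition, exceeds three library SD while starting fluorescence stays within three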;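 further: channel opened by potassium depolarization with thallium stimulus after 20 min compound exposure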
KCNQ1 pot = potentiators or activators of KCNQ1 channel, primary screen, cell-based, thallium flux, high-throughput; Potassium voltage-gated channel subfamily KQT member 1 (Homo sapiens), P51787; CHO-K1 KCNQ1, thallium flux FluxOR fluorescence; active compounds read high; B-score at 10 µM; hit rate 0.35% among 310,000;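 active means fluorescence ratio B-score, a plate-corrected score, at least three library SD, with initial intensity B-score within 5 SD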
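Test system: CHO-K1 cells stably expressing KCNQ1 / Medium: assay buffer / Also added: depolarizing K+/Tl+ stimulus, K2SO4 and Tl2SO4 each 12.5 mM in 5x stock / Incubation: 90 min dye loading and 20 min compound exposure, both at room temperature / Signal: thallium influx via FluxOR fluorescence, kinetic imaging / Evaluation: B score of baseline-normalized fluorescence ratio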
Kir21 block = inhibitors of mouse Kir2.1 inward-rectifier potassium channel | hit rate 0.85% among 310,000 | HEK293-Kir2.1, FluxOR thallium flux fluorescence; active compounds read low | B-score at 10 µM | Inward rectifier potassium channel 2 (Mus musculus), P35561;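 active means fluorescence ratio B-score at or below minus 3 SD of library scores, with starting-brightness B-score within 2 SD, cut at about -4.2 in these data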;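 further: channel flux triggered by added potassium and thallium sulfate stimulus; B-score of peak minus minimum fluorescence over baseline after thallium stimulus; more negative B-score means stronger Kir2.1 block with less thallium influx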
KCNK3 inh = human KCNK3 channel inhibitors, primary screen, CHO cells, FluxOR thallium flux, B-score | hit rate 0.84% among 340,000 | Potassium channel subfamily K member 3 (Homo sapiens), O14649 | FluxOR fluorescence; active compounds read low | B-score at 10 µM;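 active means B-score under library mean minus 4 SD, starting fluorescence ratio at most library mean plus 5 SD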;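 further: more negative B-score means stronger inhibition of thallium flux through KCNK3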
KCNK9 inh = KCNK9 potassium channel inhibitors, primary screen, HEK293 cells, thallium flux | Potassium channel subfamily K member 9 (Homo sapiens), Q9NPC2 | FluxOR thallium flux fluorescence; active compounds read low | B-score at 10 µM | hit rate 1.2% among 310,000 | AID 488922, 2010;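 active means ratio B-score over 3 SD below the library mean, with starting fluorescence within 5 SD of its mean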;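 further: negative B-score means less thallium flux so channel inhibition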
KCNK9 inh conf = KCNK9 potassium channel inhibitors, confirmation, HEK293 cells, thallium flux, duplicate; shares compounds with KCNK9 inh; FluxOR thallium flux fluorescence; inhibition, % at 10 µM; hit rate 43% among 4,900; AID 492992, 2010;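 active means thallium signal inhibited by more than 5 SD of the compound-free buffer control wells, on both duplicate plates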
Kir21 sel = mouse Kir2.1 channel inhibition, confirmation, selectivity assay for KCNK9 modulator project, cell-based, HEK293, thallium flux. shares compounds with KCNK9 inh. Kir2.1 cells, FluxOR thallium flux fluorescence. inhibition, % at 10 µM. hit rate 4% among 4,900. AID 492993, 2010;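 active means thallium signal drop more than 5 SD beyond the mean of the no-compound control wells, seen in both duplicate plates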;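 further: signal is fluorescence rise after thallium addition divided by baseline fluorescence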
HEK293 Tl ctr = thallium flux in non-induced HEK293 cells, confirmation, counter-screen for KCNK9 inhibitor project, cell-based, second counter screen, non-induced KCNK9-HEK293; shares compounds with KCNK9 inh; FluxOR thallium flux; inhibition, % at 10 µM; hit rate 40% among 4,900; AID 492997, 2010;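 active means thallium signal drop beyond 5 SD of the untreated control mean, on both duplicate plates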
Large screens that a line does not name were inactive (follow-up assays come after a bar, where shown). Most compounds without a hit are left out; they make up all but 3.7% or so of the library.

CSc1ccc(CN(C)CC(=O)NC(=O)NC(C)(C)C)cc1	none | KCNK9 inh conf inactive | Kir21 sel inactive | HEK293 Tl ctr inactive
CNS(=O)(=O)c1cccc(C(=O)OCc2cc(Cl)cc3c2OCOC3)c1	KCNK9 inh -12.6 | KCNK9 inh conf 48.5% | Kir21 sel inactive | HEK293 Tl ctr inactive
CCCC(=O)Nc1nc2c(s1)COc1ccccc1-2	none
CCOC(=O)C1=C(C)NC(=S)NC1c1ccc(-c2cccc(Cl)c2C)o1 (stereo unspecified)	KCNK9 inh -8.6 | KCNK9 inh conf inactive | Kir21 sel inactive | HEK293 Tl ctr inactive
O=S(=O)(CCc1ccncc1)c1ccc(Cl)cc1	none
COCCCNC(=O)c1cn(-c2cccc(OC)c2)c(=O)c2ccccc12	none
C[C@]12CCC(O)CC1=CCC1C2CC[C@]2(C)/C(=N\NC(N)=S)CCC12 (stereo partly specified)	none
CCC1=NN(C(=O)c2cccc(Br)c2)C(O)(c2ccc(Br)cc2)C1 (stereo unspecified)	KCNQ1 inh 8, KCNK9 inh -10 | KCNK9 inh conf 42% | Kir21 sel inactive | HEK293 Tl ctr 26%
NC(=O)C1CCN(C(=O)C(=O)c2cn(CC(=O)N3CCCCCC3)c3ccccc23)CC1	none
Cc1cccc(OCCNC(=O)c2cccc(Oc3ccc(C(F)(F)F)cc3[N+](=O)[O-])c2)c1	none | KCNK9 inh conf inactive | Kir21 sel inactive | HEK293 Tl ctr inactive
Cc1cc(C(=O)C(C)OC(=O)c2ccc(NC(=O)CC#N)cc2)c(C)n1-c1ccc(OC(F)F)cc1 (stereo unspecified)	none (no result: hERG rescue, KCNQ1 inh, KCNQ1 pot, Kir21 block, KCNK9 inh)
CCOC(=O)C1=C(CSc2nc(-c3ccccc3)ccc2C#N)OC(N)=C(C#N)C1c1ccccc1 (stereo unspecified)	KCNK9 inh -12.7 | KCNK9 inh conf 47.0% | Kir21 sel inactive | HEK293 Tl ctr 38.0%
O=C(CCCSc1ccccc1)Nc1ccc(Cl)c(S(=O)(=O)N2CCOCC2)c1	none (no result: hERG rescue, KCNQ1 inh, KCNQ1 pot, Kir21 block, KCNK9 inh)
COc1ccc(CN=Cc2c(C(F)(F)F)[nH][nH]c2=O)cc1	KCNK9 inh -11 | KCNK9 inh conf 27% | Kir21 sel inactive | HEK293 Tl ctr inactive
CC(c1ccccc1)n1c(SCC(=O)N2CC(=O)Nc3ccccc32)nc2ccccc2c1=O (stereo unspecified)	KCNK9 inh -9 | KCNK9 inh conf 36% | Kir21 sel inactive | HEK293 Tl ctr inactive
N#C/C(=C/c1ccc(N2CCCCCC2)o1)c1ccc(Cl)cc1	KCNQ1 inh 7, KCNK9 inh -10.4 | KCNK9 inh conf 60.0% | Kir21 sel inactive | HEK293 Tl ctr 78.0%
CCN(CC)c1ccc(/C=N/N2CCN(Cc3ccccc3)CC2)cc1	none | KCNK9 inh conf inactive | Kir21 sel inactive | HEK293 Tl ctr inactive
CC/C(=N\NC(=O)Cc1ccc(Br)cc1)c1cccs1	none
COc1cc(OC)nc(Oc2ccccc2C(=O)Oc2cccc(C)c2)n1	KCNK9 inh -9.5 | KCNK9 inh conf 34.5% | Kir21 sel inactive | HEK293 Tl ctr 36.0%
CCc1ccc(NC(=S)N(CCN2CCCCC2)Cc2ccco2)cc1	KCNK9 inh -8.8 | KCNK9 inh conf 41% | Kir21 sel inactive | HEK293 Tl ctr 40%
CC(NC(=S)NC(=O)c1ccccc1)c1ccccc1 (stereo unspecified)	none | KCNK9 inh conf inactive | Kir21 sel inactive | HEK293 Tl ctr inactive
